High-throughput results from PubChem BioAssay.
OX1R antag-1: human HCRTR1 antagonism; O43613; CHO/OX1R cells, Fluo-8 calcium fluorescence, orexin A; inhibition, % at 5 µM; hit rate 0.43% among 330,000;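 active means inhibition above its plate's threshold, mean inhibition of all tested compounds on the plate plus 3 SD, cut at about 37% in these data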
GPR7 antagonist: human neuropeptides B/W receptor 1 antagonism | GPR7-expressing cells, fluorescence antagonist assay | inhibition, % at 4.4 µM | hit rate 1.1% among 290,000 | AID 1861; in the data active means inhibition above about 16%, passing the limit was not always enough;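 further: cells stimulated with the agonist NPW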
TAAR1 agonist: agonists of human TAAR1 | Q96RJ0 | CHO RD-HGA16 TAAR1, Fluo-8 calcium fluorescence; vehicle wells 0%, saturating PEA agonist 100% | activation, % at 3 µM | hit rate 0.99% among 360,000 | AID 624467;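 active means activation above the mean activation of all test compounds in the run plus 3 SD, cut at about 38% in these data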
Target sequence (Q96RJ0 whole entry, looked up): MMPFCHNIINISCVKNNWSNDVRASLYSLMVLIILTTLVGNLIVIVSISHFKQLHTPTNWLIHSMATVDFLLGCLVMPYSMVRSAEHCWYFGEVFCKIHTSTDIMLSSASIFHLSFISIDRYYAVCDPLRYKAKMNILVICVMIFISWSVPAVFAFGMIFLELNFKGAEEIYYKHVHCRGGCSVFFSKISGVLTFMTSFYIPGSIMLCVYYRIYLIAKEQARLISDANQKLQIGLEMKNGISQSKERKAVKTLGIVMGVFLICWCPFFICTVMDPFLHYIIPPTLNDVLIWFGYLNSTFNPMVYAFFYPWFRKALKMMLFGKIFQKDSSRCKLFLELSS
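Test system: RD-HGA16 (CHO) cells co-expressing Gα16 and hTAAR1; dosing: one-point dosing at 3 µM (nominal); timing: 17-24 h seeding, 75 min 37 °C dye, 30 min RT; signal: kinetic Fluo-8 calcium fluorescence; read-out basis: % activation relative to PEA EC100 response; controls: DMSO and PEA EC100; replicates: n 1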
OX1R antag-2: OX1R (human) antagonism; O43613; OX1R-expressing cells, FRET antagonist read-out; inhibition, % at 6.6 µM; hit rate 1.8% among 330,000; in the data active means inhibition mostly above about 38%, no sharp cut-off; inactive means mostly below about 40%
CHO parental Ca: counter-screen: ATP calcium response change in parental CHO cells; parental CHO-K1, ATP-induced calcium, Fluo-8 fluorescence; inhibition, % at 5.6 µM; hit rate 0.63% among 330,000; AID 463079;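 active means inhibition above that plate's mean sample inhibition plus 3 SD, cut at about 26% in these data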
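Test system: untransfected parental CHO cell line. Compound: one dose, 5.6 µM nominal. Detection: intracellular calcium via Fluo-8 no-wash fluorescent dye. Measure: % inhibition. Benchmarks: ATP-challenged DMSO wells low, unchallenged DMSO wells high.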
TAAR1 antagonist: human TAAR1 antagonism; inhibition, % at 3 µM; hit rate 1.5% among 360,000; CHO RD-HGA16 TAAR1, Fluo-8 calcium fluorescence, antagonist; AID 624466; Q96RJ0;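 active means inhibition above a per-plate cutoff, the mean inhibition of test compounds on that plate plus 3 SD, cut at about 49% in these data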
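Test system – hTAAR1-expressing CHO RD-HGA16 cells, Gα16-coupled · Reagent – β-PEA at EC80 concentration, post-compound challenge · Compound dosing – 3 µM, single point · Timing – 140 s kinetic read after compound, 140 s after agonist · Detection – Fluo-8 intracellular calcium dye fluorescence, real-time kinetic reads · Control set – DMSO and EC80 PEA controls · Repeats – n of 1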
TAAR1 nonsel count: nonselective antagonist in TAAR1 antagonist counter-screen; shares compounds with TAAR1 antagonist; counterscreen cell line, calcium fluorescence, antagonist mode; inhibition, % at 3 µM; hit rate 77% among 2,400; AID 651780; in the data active means inhibition above about 22%;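 further: CHO-Ga16 host cells stimulated with ATP at an EC80 level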
TAAR1 ant conf: confirmation of human TAAR1 antagonists; shares compounds with TAAR1 antagonist; TAAR1-expressing cells, fluorescence antagonist read-out; inhibition, % at 3 µM; hit rate 40% among 2,400; AID 651785; in the data active means inhibition above about 49%;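 further: CHO-Ga16 host cells challenged with agonist PEA near its EC80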
Ga16 ag counter: counter-screen for TAAR1 antagonists: nonselective Ga16 agonists | shares compounds with TAAR1 antagonist | Ga16-expressing cells, calcium fluorescence, agonist counterscreen | activation, % at 3 µM | hit rate 18% among 2,400; in the data active means activation above about 12%
TAAR1 ag counter: TAAR1 agonism, antagonist counter-screen | shares compounds with TAAR1 antagonist | hTAAR1 cell line, fluorescence activation, agonist mode | activation, % at 3 µM | hit rate 2% among 2,400; in the data active means activation above about 37%;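 further: CHO cells stably expressing TAAR1 with calcium dye readout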
Each line names hits and unclear results; the compound was inactive in the other large screens (follow-up assays come after a bar, where shown). Compounds with a hit are over-represented: about 4.5% of the library has one in this group of screens.

CC(=O)c1ccc(N2CCN(C(=O)c3cc(-c4cccnc4)nc4ccc(Br)cc34)CC2)cc1	TAAR1 antagonist 76 | TAAR1 nonsel count 27 | TAAR1 ant conf 49 | Ga16 ag counter 13 | TAAR1 ag counter inactive
NC(=O)C1CCN(c2cc(N3CCOCC3)ccc2[N+](=O)[O-])CC1	none
Cc1cc(CNC(=O)c2cc(-c3ccccc3)nc3ccccc23)nn1C	TAAR1 antagonist 52 | TAAR1 nonsel count 24 | TAAR1 ant conf inactive | Ga16 ag counter inactive | TAAR1 ag counter inactive
CCOc1ccc(C(C(=O)NCC2CCCO2)N(C(=O)c2snc(C(N)=O)c2N)c2cccc(F)c2)cc1 (stereo not drawn)	TAAR1 antagonist 56.2 | TAAR1 nonsel count 28.3 | TAAR1 ant conf 49.9 | Ga16 ag counter inactive | TAAR1 ag counter inactive
O=C(Nc1c(F)cccc1F)c1cnc(N2CCN(c3ccccn3)CC2)c2ccccc12	TAAR1 antagonist 63 | TAAR1 nonsel count 35 | TAAR1 ant conf 60 | Ga16 ag counter inactive | TAAR1 ag counter inactive
COc1ccc(-c2ncn(CCc3ccccc3OC)c2CC(C)C)cc1	none (no result: OX1R antag-1, GPR7 antagonist, OX1R antag-2, CHO parental Ca)
COc1ccc(CNC(=O)C(C)OC(=O)c2cccs2)cc1 (stereo not drawn)	none
C[C@@H]1CN([C@@H](C)CO)C(=O)c2cc(-c3cccnc3)cnc2O[C@H]1CN(C)C(=O)c1cccc(F)c1	none (no result: OX1R antag-1, GPR7 antagonist, OX1R antag-2, CHO parental Ca)
COc1ccccc1NC(=O)Nc1nc(CC(=O)NCc2c(F)cccc2F)cs1	TAAR1 antagonist 58 (no result: GPR7 antagonist) | TAAR1 nonsel count 29 | TAAR1 ant conf inactive | Ga16 ag counter inactive | TAAR1 ag counter inactive
OC(c1ccc(Cl)c(F)c1)c1ncc(-c2cccc(F)c2)[nH]1 (stereo not drawn)	none (no result: OX1R antag-1, GPR7 antagonist, OX1R antag-2, CHO parental Ca)
CCN(CC)CCN1CNC(=S)NC1	none (no result: OX1R antag-1, GPR7 antagonist, OX1R antag-2, CHO parental Ca)
O=C1C2C3CCC(C3NCc3ccccc3)C2C(=O)N1Cc1ccccc1 (stereo not drawn)	TAAR1 antagonist 55.1 | TAAR1 nonsel count inactive | TAAR1 ant conf inactive | Ga16 ag counter inactive | TAAR1 ag counter inactive
COc1ccccc1CN(Cc1nc2ccccc2c(=O)[nH]1)S(=O)(=O)c1ccc(C)cc1	TAAR1 antagonist 53 | TAAR1 nonsel count inactive | TAAR1 ant conf inactive | Ga16 ag counter inactive | TAAR1 ag counter inactive
CCCCCCCCN1C(=O)[C@@H](CC(=O)NCC2CCCCC2)C[C@@]2(C(=O)OC)C1=C[C@H](C1CCCC1)O[C@@H]2C	none (no result: OX1R antag-1, GPR7 antagonist, OX1R antag-2, CHO parental Ca)
CCC(CO)Oc1cc(NC(=O)c2cccc(Cl)c2)c2ncn(C(C)C)c2c1 (stereo not drawn)	none (no result: GPR7 antagonist)
O=C(OCn1ncc(Br)c(Br)c1=O)c1ccccc1Cl	none (no result: TAAR1 agonist, TAAR1 antagonist)
Cc1ccccc1CN1C(=O)CN(S(C)(=O)=O)CC1(C)C(=O)Nc1ccc2c(c1)OCCO2 (stereo not drawn)	none (no result: OX1R antag-1, GPR7 antagonist, OX1R antag-2, CHO parental Ca)
CN(C(=O)Nc1ccccc1)C1CCS(=O)(=O)C1 (stereo not drawn)	none
CCOC(=O)C1(C)C(=O)CC2c3nc4ccccc4cc3CN2C1=O (stereo not drawn)	none (no result: OX1R antag-1, GPR7 antagonist, OX1R antag-2, CHO parental Ca)
CC1(C(=O)NCc2ccccc2)CCC(=O)N1C1CCN(Cc2ccccc2)CC1 (stereo not drawn)	none (no result: OX1R antag-1, GPR7 antagonist, OX1R antag-2, CHO parental Ca)
O=[N+]([O-])C1=CC=C2C(=NC3(CCCCC3)N2O)C1=NC1CCCCC1	none
O=C(CNC(=S)N(CCCN1CCOCC1)Cc1cccs1)NCCCN1CCOCC1	none
